Assay results as given in article PMC8157486 (Chemical Science, 2020).
“Also recorded” adds a separate entry of the source. Bridge positions count the residues as written; N and C are the ends. Square brackets hold non-standard residues; d marks the D form. Triazole bridges read from a SMILES are 1,4-linked. Peptide text beside a SMILES is read from it. * marks the point of attachment. Biotin = O=C1N[C@H]2[C@H](CS[C@H]2CCCCC(=O)*)N1; Lys(N3) = [N-]=[N+]=NCCCC[C@H](N)C(=O)O; PEG5 = NCCOCCOCCOCCOCCOCCC(=O)O; Pra = C#CC[C@H](N)C(=O)O

How the values were obtained:
[1] = test system: MrkA-producing multidrug-resistant K. pneumoniae (strains BAA 1705 & 2146); experiment: Whole-cell ELISA, biotinylated PCC binding; assay type: cell-based, Klebsiella pneumoniae; conditions: Fig. 5C; for whole-cell ELISA signal (SAv-HRP, 450 nm): biotinylated PCC at 5 μM; for binding selectivity towards MrkA-expressing K. pneumoniae cells versus non-target bacteria: whole-cell ELISA versus E. coli and S. Typhimurium
How it was run: (§1)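 10^8 bacteria per test, from overnight cultures at 37 °C with shaking in G-CAA (promotes MrkA) or LB medium. Blocked in PBS-1% BSA (1 h, 37 °C), then incubated with biotinylated PCC in PBS-BSA (1 h, 37 °C). Washed thrice, then streptavidin-HRP (1:1000, 1 h, 37 °C). Developed with TMB, quenched with 2 N H2SO4, absorbance read at 450 nm.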

[2] = test system: MrkA-knockout KPPR1 cells; experiment: Whole-cell ELISA, biotinylated PCC binding; assay type: cell-based, Klebsiella pneumoniae; conditions: mrkA (with mrkB and mrkC) knocked out
How it was run: as §1

[3] = test system: Escherichia coli (E. coli); experiment: Whole-cell ELISA, biotinylated PCC binding; assay type: cell-based; conditions: biotinylated PCC at 5 μM; does not express MrkA; Fig. 5C
How it was run: as §1

[4] = test system: K. pneumoniae cells (strain BAA 1705); experiment: Whole-cell ELISA on cells cultured in G-CAA media or LB; assay type: cell-based, Klebsiella pneumoniae; conditions: biotinylated PCC at 50 μM; Fig. S7B
[5] = test system: wild type MrkA-expressing KPPR1 cells (ATCC 43816); experiment: Whole-cell ELISA, biotinylated PCC binding; assay type: cell-based, Klebsiella pneumoniae; conditions: biotinylated PCC at 5 μM down to 5 nM; cells cultured in G-CAA media; 1 h 37 °C
How it was run: as §1

[6] = test system: Salmonella enterica serovar Typhimurium (S. Typhimurium); experiment: Whole-cell ELISA, biotinylated PCC binding; assay type: cell-based; conditions: biotinylated PCC at 5 μM; does not express MrkA; Fig. 5C
How it was run: as §1

[7] = test system: K. pneumoniae cells (strain BAA 2146); experiment: Flow cytometry antibody recruitment; assay type: cell-based, Klebsiella pneumoniae; conditions: >18 000 single cells
How it was run: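 Cells grown overnight in G-CAA medium, washed, and incubated with DNP-conjugated PCC. After a wash they were stained with Alexafluor488-labelled anti-DNP antibody, washed, resuspended in PBS and held 2 d at 4 °C. Cytometer calibrated with 3.5 μm fluorescent beads. Excitation 488 nm, emission 530 nm. Gated on single cells, with an unstained FMO control setting the DNP+ gate.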

[8] = test system: K. pneumoniae cells (strain BAA 1705); experiment: Gentamicin protection assay: phagocytosis and opsonophagocytic killing; assay type: cell-based, Klebsiella pneumoniae; conditions: for colony counts at 1 h (phagocytosis), control treatments: AR-PCC only (5 μM, no anti-DNP) or anti-DNP antibody only, triplicate
How it was run: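 Bacteria opsonized with DNP-PCC (5 μM, PBS-1% BSA, 1 h, 37 °C), then anti-DNP (1:1000, 1 h, 37 °C). They infected immortalised mouse BMDMs (RPMI, 10% serum) at MOI 50 for 0.5 h at 37 °C. After washing, gentamicin 100 μg ml−1 was added. At 1 h and 24 h, macrophages were lysed in 0.2% Triton X-100 and CFU plated on LB agar. Triplicate.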

[9] = molecular target: T1, full-length recombinant MrkA protein (Klebsiella pneumoniae, UniProt P12267); experiment: Sandwich ELISA: immobilised biotinylated PCC captures full-length MrkA; assay type: binding
T1 sequence (P12267 23-202): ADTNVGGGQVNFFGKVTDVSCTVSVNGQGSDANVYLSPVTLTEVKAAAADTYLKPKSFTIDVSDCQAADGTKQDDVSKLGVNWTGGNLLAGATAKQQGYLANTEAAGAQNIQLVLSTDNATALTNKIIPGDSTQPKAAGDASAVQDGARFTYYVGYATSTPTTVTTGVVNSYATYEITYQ
How it was run: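 NeutrAvidin-coated wells were loaded with 2 μM biotinylated PCC (2 h, room temperature), then blocked overnight in 5% milk at 4 °C. Recombinant MrkA (N-terminal 6xHis-SUMO tag) was titrated for 1 h, followed by rabbit anti-His pAb (1:5000, 1 h) and anti-rabbit HRP (1:2000, 1 h). Peroxidase substrate developed for 1–40 min and was quenched with 1 M H2SO4.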

With `CC(C)C[C@@H]1NC(=O)[C@@H](NC(=O)CCOCCOCCOCCOCCOCCNC(=O)CCCC[C@@H]2SC[C@@H]3NC(=O)N[C@@H]32)Cc2cn(nn2)CCCC[C@@H](C(N)=O)NC(=O)[C@H](Cc2ccccc2)NC(=O)[C@H](Cc2ccccc2)NC(=O)[C@H](Cc2ccccc2)NC(=O)[C@H](CC(C)C)NC1=O` [cy(LLFFF)] ({Biotin-PEG5}-[Pra]LLFFF[Lys(N3)]-NH2; triazole 1-7) the “whole-cell ELISA signal (SAv-HRP, 450 nm)” value (from here on “whole-cell ELISA signal”) [1] was “strong signals”, the “binding selectivity towards MrkA-expressing K. pneumoniae cells versus non-target bacteria” value [1] was “excellent binding selectivity” and the “whole-cell ELISA signal” value [2] was “ELISA intensities comparable to baseline”. For the same compound, the “whole-cell ELISA signal” value [3] was “only weak signals”, the “whole-cell ELISA binding, G-CAA versus LB culture” value [4] was “bound K. pneumoniae cells regardless of MrkA-expression level” and the “whole-cell ELISA signal” value [5] was “strong signals”. For the same compound, the “whole-cell ELISA signal” value [6] was “only weak signals”.
For “cy(HNGPT)-DNP (sidechain bridge or staple)”, the “fluorescence intensity (Alexafluor 488 anti-DNP), flow cytometry” value ([7]; control AR-PCC at 50 μM plus anti-DNP, predominantly) was < 1.0 × 10^1.
“cy(LLFFA)-DNP (sidechain bridge or staple)” was tested, and the “colony counts at 1 h (phagocytosis), control treatments” value (shortened to “colony counts at 1 h (phagocytosis)”) [8] was “None of these treatments elicited phagocytosis above the basal level”.
With “17: cy(LLFFF) with a hexa-arginine tag (RRRRRRLLFFF; LLFFF closed into a macrocycle by azidolysine-propargylglycine cyclization; N-terminal Biotin-peg group) [Compound 17]” the “binding selectivity towards MrkA-expressing K. pneumoniae cells versus non-target bacteria” value [1] was “similarly high selectivity” and the “binding of MrkA protein in mouse sera” value ([9]; MrkA protein at 250 nM in solutions of 10 and 100% mouse sera, Fig. 4B inset, listed as cy(LLFFF)+R6) was “bound MrkA protein in solutions of 10 and 100% mouse sera, albeit at lower levels versus in 0% serum; also recorded: binds MrkA protein in the context of sera”.
For cy(LLFFA) (sidechain bridge or staple), the “whole-cell ELISA signal” value [1] was “low signals”, the “whole-cell ELISA signal” value [2] was “ELISA intensities comparable to baseline” and the “whole-cell ELISA signal” value [3] was “low signals”. For the same compound, the “whole-cell ELISA binding, G-CAA versus LB culture” value [4] was “bound K. pneumoniae cells regardless of MrkA-expression level”, the “whole-cell ELISA signal” value [5] was “much lower intensities” and the “whole-cell ELISA signal” value [6] was “low signals”.
With “2: L-to-A substitution analogue of cy(LLFFF) (ALFFF; macrocycle closed by azidolysine-propargylglycine cyclization; N-terminal Biotin-peg group) [Compound 2]” the “MrkA binding (ELISA signal) compared to unmodified cy(LLFFF), alanine scan” value ([9]; full-length MrkA, N-terminal Biotin-peg PCCs, Fig. 4A) was “Modestly lower binding”.
In the case of “cy(LLFFF)+R6-DNP (sidechain bridge or staple)”, the “colony counts at 1 h (phagocytosis)” value [8] is reported as “None of these treatments elicited phagocytosis above the basal level”.
In the case of “cy(LLFFF)-DNP (sidechain bridge or staple)”, the “fluorescence (Alexafluor 488 anti-DNP), flow cytometry, versus controls” value ([7]; AR-PCC at 1 or 5 μM plus secondary antibody) is reported as “much higher fluorescence”, the “colony counts at 24 h (opsonophagocytic killing)” value ([8]; 24 h of incubation, AR-PCC 5 μM plus anti-DNP) is reported as “little to no cell counts” and the “colony counts at 1 h (phagocytosis)” value [8] is reported as “None of these treatments elicited phagocytosis above the basal level”.
